Columns and labels:
[1] = system: Brain; assay: Biodistribution in Wistar rat brain at 40+/-4 MBq, iv after 25 mins; type: ADME, organism-based; details: in vivo
[2] = system: Brain; assay: Biodistribution in 50 mg/kg cyclosporin A pretreated Wistar rat brain at 27+/-2 MBq, iv after 25 mins; type: ADME, organism-based; parameters: dose 50 mg/kg, route intravenous; details: in vivo
In short: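 Male Wistar rats pretreated with saline or cyclosporin A (50 mg/kg, tail vein), then given the [11C] tracer via penile vein. Dynamic microPET with a whole-brain 3D ROI. SUV read from the time-activity curve at 25 min, assuming 1 g/mL tissue density. Mean ± SEM.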

[3] = system: Plasma; assay: Biodistribution in Wistar rat plasma at 40+/-4 MBq, iv after 60 mins; type: ADME, organism-based; details: in vivo, 1 h
[4] = system: Rattus norvegicus; assay: AUC in 50 mg/kg cyclosporin A pretreated Wistar rat at 27+/-2 MBq, iv; type: ADME, organism-based, Plasma; parameters: dose 50 mg/kg, route intravenous; details: in vivo
In short: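 Male Wistar rats with a femoral arterial cannula placed under isoflurane. Saline or cyclosporin A (50 mg/kg, commercial solution) given via tail vein, then the [11C] tracer via penile vein. Dynamic microPET over the brain for 76 min, with 14 arterial samples to 60 min. Plasma counted in a γ counter. AUC of whole-brain or plasma SUV over 0-60 min.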

[5] = Biodistribution in Wistar rat amygdala at 40+/-4 MBq, iv after 80 mins; type: ADME, organism-based; details: in vivo
[6] = Biodistribution in Wistar rat bulbus olfactorius at 40+/-4 MBq, iv after 80 mins; type: ADME, organism-based, Olfactory bulb; details: in vivo
[7] = system: Cerebellum; assay: Biodistribution in Wistar rat cerebellum at 40+/-4 MBq, iv after 80 mins; type: ADME, organism-based; details: in vivo
[8] = Biodistribution in Wistar rat cingulate cortex at 40+/-4 MBq, iv after 80 mins; type: ADME, organism-based; details: in vivo
In short: (§1)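 Male Wistar rats (12 h light/dark, chow ad libitum) were fitted with a femoral arterial cannula under isoflurane. They were pretreated via tail vein with saline, cyclosporin A (50 mg/kg), or nonradioactive tracer compound (15 mg/kg; 10 mg/mL in saline with 35% ethanol). The 11C tracer was then given via penile vein, followed by 76 min microPET. Animals were then terminated; excised tissues were weighed and gamma-counted with decay correction. Values are SUVs (tissue MBq/g × body weight g / injected MBq).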

[9] = Biodistribution in Wistar rat entorhinal cortex at 40+/-4 MBq, iv after 80 mins; type: ADME, organism-based; details: in vivo; in short: as §1
[10] = Biodistribution in Wistar rat frontal cortex at 40+/-4 MBq, iv after 80 mins; type: ADME, organism-based; details: in vivo; in short: as §1
[11] = system: Hippocampus; assay: Biodistribution in Wistar rat hippocampus at 40+/-4 MBq, iv after 80 mins; type: ADME, organism-based; details: in vivo; in short: as §1
[12] = Biodistribution in Wistar rat medulla at 40+/-4 MBq, iv after 80 mins; type: ADME, organism-based, Medulla of organ; details: in vivo; in short: as §1
[13] = Biodistribution in Wistar rat parietal/temporal/occipital cortex at 40+/-4 MBq, iv after 80 mins; type: ADME, organism-based; details: in vivo; in short: as §1
[14] = system: Pons; assay: Biodistribution in Wistar rat pons at 40+/-4 MBq, iv after 80 mins; type: ADME, organism-based; details: in vivo
[15] = system: Striatum; assay: Biodistribution in Wistar rat striatum at 40+/-4 MBq, iv after 80 mins; type: ADME, organism-based; details: in vivo
[16] = system: Bone; assay: Biodistribution in Wistar rat bone at 40+/-4 MBq, iv after 80 mins; type: ADME, organism-based, Bone element; details: in vivo
[17] = system: Colon; assay: Biodistribution in Wistar rat colon at 40+/-4 MBq, iv after 80 mins; type: ADME, organism-based; details: in vivo; in short: as §1
[18] = system: Duodenum; assay: Biodistribution in Wistar rat duodenum at 40+/-4 MBq, iv after 80 mins; type: ADME, organism-based; details: in vivo; in short: as §1
[19] = Biodistribution in Wistar rat fat at 40+/-4 MBq, iv after 80 mins; type: ADME, organism-based, Adipose tissue; details: in vivo; in short: as §1
[20] = system: Heart; assay: Biodistribution in Wistar rat heart at 40+/-4 MBq, iv after 80 mins; type: ADME, organism-based; details: in vivo; in short: as §1
[21] = system: Ileum; assay: Biodistribution in Wistar rat ileum at 40+/-4 MBq, iv after 80 mins; type: ADME, organism-based; details: in vivo; in short: as §1
[22] = system: Kidney; assay: Biodistribution in Wistar rat kidney at 40+/-4 MBq, iv after 80 mins; type: ADME, organism-based; details: in vivo; in short: as §1
[23] = system: Liver; assay: Biodistribution in Wistar rat liver at 40+/-4 MBq, iv after 80 mins; type: ADME, organism-based; details: in vivo; in short: as §1
[24] = system: Lung; assay: Biodistribution in Wistar rat lung at 40+/-4 MBq, iv after 80 mins; type: ADME, organism-based; details: in vivo; in short: as §1
[25] = system: Muscle tissue; assay: Biodistribution in Wistar rat muscle at 40+/-4 MBq, iv after 80 mins; type: ADME, organism-based; details: in vivo; in short: as §1
[26] = system: Pancreas; assay: Biodistribution in Wistar rat pancreas at 40+/-4 MBq, iv after 80 mins; type: ADME, organism-based; details: in vivo; in short: as §1
[27] = system: Plasma; assay: Biodistribution in Wistar rat plasma at 40+/-4 MBq, iv after 80 mins; type: ADME, organism-based; details: in vivo
[28] = Biodistribution in Wistar rat red blood cells at 40+/-4 MBq, iv after 80 mins; type: ADME, organism-based, Erythrocyte; details: in vivo

SUV [1]: 0.88 | SUV [2]: 2.17 | SUV [3]: 0.34 | AUC [4]: 97% | SUV [5]: 0.37 | SUV [6]: 0.33 | SUV [7]: 0.5 | SUV [8]: 0.37 | SUV [9]: 0.35 | SUV [10]: 0.36 | SUV [11]: 0.3 | SUV [12]: 0.41 | SUV [13]: 0.36 | SUV [14]: 0.48 | SUV [15]: 0.31 | SUV [16]: 0.28 | SUV [17]: 1.37 | SUV [18]: 2.74 | SUV [19]: 0.36 | SUV [20]: 0.37 | SUV [21]: 1.27 | SUV [22]: 1.45 | SUV [23]: 3.27 | SUV [24]: 1.19 | SUV [25]: 0.37 | SUV [26]: 3.16 | SUV [27]: 0.29 | SUV [28]: 0.18
SMILES: COc1cc2c(cc1OC)CN(CCCC1CCCc3c(O[11CH3])cccc31)CC2 (stereo not drawn)

Reference: ChEMBL document CHEMBL1137781, “Synthesis and preclinical evaluation of novel PET probes for P-glycoprotein function and expression” (J Med Chem, 2009)
